This is a sample that favours compounds with a hit; in the whole collection about 7.9% have one here.
HEK293 NFkB inh: inhibitors of the PMA/ionomycin-induced NF-kB reporter in HEK293 cells; HEK-293 NF-kB luciferase reporter, luminescence; inhibition, % at 3 µM; hit rate 0.21% among 62,000;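 active means inhibition above the mean of all tested compounds plus 3 SD, cut at about 40% in these data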;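 further: 0% = stimulated DMSO wells and 100% = 10 µM reference inhibitor 5653914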
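System: NF-kB luciferase reporter HEK-293 cells | Replication: Single test | Control set: DMSO vs reference inhibitor | Evaluation: % inhibition | Schedule: 1 h pretreatment, 16 h stimulation, 37 °C | Probe or stimulus: PMA with ionomycin | Compound dosing: One dose, 3 µM | Detection: Luciferase luminescence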
D1 mod: D1 dopamine receptor (human) allosteric modulation; AID 641; B-score at 10 µM; P21728; HEK293 D1, CRE-luciferase, dopamine EC30 potentiation; actives deviate in either direction; hit rate 5.9% among 58,000;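 active means luminescence count or its row- and column-corrected plate score outside the 99.7% band of the plate's sample wells, on either side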
SF1 activator: activators of human nuclear receptor SF-1; activation, % at 10 µM; CHO-K1 Gal4-SF-1 LBD luciferase reporter; % increase over DMSO SF-1-specific signal; Q13285; hit rate 1.9% among 65,000;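 active means activation above the mean activation of all tested compounds plus 3 SD, cut at about 50% in these data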
Target sequence (Q13285 whole entry, looked up, the tested form may be a part): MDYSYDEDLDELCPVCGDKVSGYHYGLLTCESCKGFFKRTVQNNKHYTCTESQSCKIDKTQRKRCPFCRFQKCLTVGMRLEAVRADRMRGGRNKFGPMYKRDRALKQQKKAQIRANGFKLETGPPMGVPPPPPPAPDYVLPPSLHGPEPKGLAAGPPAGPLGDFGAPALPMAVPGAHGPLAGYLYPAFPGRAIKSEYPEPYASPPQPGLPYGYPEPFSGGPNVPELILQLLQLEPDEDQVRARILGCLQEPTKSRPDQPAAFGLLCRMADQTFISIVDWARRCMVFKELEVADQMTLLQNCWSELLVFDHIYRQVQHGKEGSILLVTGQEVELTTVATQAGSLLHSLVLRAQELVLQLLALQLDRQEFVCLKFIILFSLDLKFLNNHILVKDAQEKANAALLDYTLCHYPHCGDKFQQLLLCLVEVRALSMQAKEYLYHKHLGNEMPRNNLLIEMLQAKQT
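Compound – one dose, 10 µM compound, 1% DMSO · Test system – transient Gal4-SF-1 LBD reporter, CHO-K1 · Input – 4,000 cells in each well · Read-out basis – percent activation relative to DMSO median and mock-transfected background · Replicates – single measurement per compound · Technique – steady-glow luciferase luminescence, read after 15 min reagent incubation · Timing – 20 h compound treatment, 37 °C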
RORA act: activates the human nuclear receptor RORA. hit rate 1.5% among 65,000. P35398. activation, % at 10 µM. AID 560. CHO-K1 Gal4-RORA LBD luciferase reporter, luminescence; percent increase over mock-subtracted basal signal;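 active means activation above the mean of all tested compounds plus 3 SD, cut at about 49% in these data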;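 further: 0% = DMSO-treated RORA cells and 100% = added signal equal to DMSO minus mock-transfected cells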
JNK3 inh: inhibitors of human JNK3 kinase; AID 746; purified JNK3 kinase activity, HTS; inhibition, % at 8 µM; hit rate 0.61% among 60,000; in the data active means inhibition above about 17%;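 further: 0% = DMSO and 100% = reference inhibitor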
D1 PAM confirm: D1 receptor (human) allosteric modulation, confirmed; shares compounds with D1 mod; HEK293 D1 CRE-luciferase, dopamine EC30 potentiation; stronger effect = higher value; luminescence at 10 µM; hit rate 88% among 2,200;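 active means luminescence in either of two replicates above the same-plate mean plus 3 SD of the low-dose dopamine control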
D1 no dopamine: secondary test of D1 modulators: activity without dopamine; shares compounds with D1 mod; HEK293 D1 CRE-luciferase, luminescence, no dopamine; stronger effect = higher value; luminescence at 10 µM; hit rate 0.8% among 1,900; in the data active means luminescence above about 3900
Isoprot counter: isoproterenol response counter-screen activity for D1 modulators. shares compounds with D1 mod. HEK293 D1 CRE-luciferase, isoproterenol EC30 counter-screen. calls only at 10 µM. hit rate 63% among 2,200. AID 647;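 active means luminescence in either replicate above plate mean of wells with a partly effective reference agonist dose plus 3 SD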;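 further: isoproterenol raises cAMP through native beta-adrenoceptor Gs so signal bypasses D1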
Numbers without * were called inactive; i = inactive; / = not tested or not shown; + = active, no number.

SMILES | HEK293 NFkB inh | D1 mod | SF1 activator | RORA act | JNK3 inh | D1 PAM confirm | D1 no dopamine | Isoprot counter
Cc1cc(C)n(-c2nc3ccccc3nc2Nc2ccc(CC(=O)O)cc2)n1 | 7.8 | 21.4* | 5.3 | 20.0 | -10.6 | 7376* | 1728 | i
CCCC(C(=O)NC1CCCC1)N(C(=O)Cn1nnc(-c2ccc(C)o2)n1)c1ccccc1OC (stereo not given) | 11.2 | 0.102 | -6.4 | 21.9 | -5.1 | / | / | /
CCC1S/C(=C(\C#N)C(=O)NCc2ccco2)N(c2ccc(F)cc2)C1=O (stereo not given) | 14.7 | 1.26 | 1.5 | -8.6 | -4.2 | / | / | /
CCOc1ccc(OCC)c(NC(=O)CC2Oc3ccc(C)cc3NC2=O)c1 (stereo not given) | 4.9 | 2.69* | 14.3 | 10.4 | 1.3 | 6392 | 1720 | i
COC(=O)c1nc2n(n1)C(c1ccc(OC)c(OC)c1OC)C1=C(CCCC1=O)N2 (stereo not given) | 4.5 | -0.787 | -0.3 | 9.0 | 1.6 | / | / | /
CCOC(=O)c1c(NC(=O)CSc2nnc(-c3cccnc3)o2)sc(C(C)=O)c1C | 7.8 | 4.04* | 23.1 | 6.1 | 3.9 | 6332* | 1464 | +
CCOC(=O)c1c(NC(N)=O)sc(C)c1C | 18.6 | 6.67* | -17.3 | 14.0 | 5.2 | 11700* | 1768 | +
O=C(CN1C(=O)C2CC=CCC2C1=O)NC1=NCCS1 (stereo not given) | -3.6 | 0.692 | 9.2 | -1.6 | 2.0 | / | / | /
COc1cccc(C2/C(=C(\O)c3ccc(OC)c(OC)c3)C(=O)C(=O)N2c2cc(C)on2)c1 (stereo not given) | / | -0.738 | 1.8 | -8.0 | 5.3 | / | / | /
CCOC(=O)Cn1c(=O)c2c(nc3n2CCN3Cc2ccccc2)n(C)c1=O | 11.3 | -1.58 | 2.0 | -9.9 | -4.7 | / | / | /
COc1ccc(C(=O)N2CCCC(c3nc(-c4ccc(OC)c(OC)c4)no3)C2)c(OC)c1 (stereo not given) | 21.2 | / | 6.5 | -21.4 | 1.5 | / | / | /
c1ccc(-n2ncc3c2ncn2cnnc32)cc1 | 21.0 | / | -3.2 | -12.4 | -0.8 | / | / | /
Nc1c(S(=O)(=O)c2cccs2)c2nc3ccccc3nc2n1CC1CCCO1 (stereo not given) | 21.9 | 5.86* | 1.5 | -2.2 | -1.6 | 12068* | 1576 | +
CCOc1ccc(Nc2nc(NCCN3CCOCC3)nc(OC)n2)cc1 | -3.3 | -0.127 | 2.1 | -2.6 | / | / | / | /
COC(=O)c1sc2ccccc2c1N | 2.8 | 2.85 | 46.5 | 2.7 | 5.4 | / | / | /
COc1ccc(-n2c(Cc3cccn3C)nnc2SCC(=O)Nc2ccc(C)cc2C)cc1 | 10.3 | 17* | 0.8 | 3.8 | 3.9 | 4936 | 1328 | i
CC(=O)Nc1cccc(Oc2cc(C#N)c(C#N)cc2N2CCCCCC2)c1 | 12.8 | 9.05* | -18.2 | -16.1 | -2.7 | 11784* | / | +
Cc1nnc(SCC(=O)N2c3ccccc3Sc3ccccc32)n1N | 9.1 | -0.103 | -4.6 | -6.5 | -0.9 | / | / | /
CCOC(=O)c1oc2cccc(O)c2c1CN1CCOCC1 | 3.0 | 5.81* | 3.9 | 15.8 | -1.1 | 7884* | 1544 | i
NC1(N)OC(CN2C(=O)c3ccccc3C2=O)CS1 (stereo not given) | 11.3 | 0.858 | 11.3 | -3.5 | -2.3 | / | / | /
CCOC(=O)c1c(C)oc(/N=C/c2ccccc2O)c1C#N | 15.2 | 0.183 | 9.2 | -12.9 | -2.6 | / | / | /
COc1cccc(-c2nn(C)c3sc(C(=O)NCc4ccccn4)cc23)c1 | 22.0 | -0.37 | -0.2 | 3.8 | 16.3 | / | / | /
Nc1nc2c3ccccc3nc(Cc3ccccc3)n2n1 | 11.9 | 15.8* | 3.4 | 11.8 | 9.3 | 11064* | 1640 | +
CC1(C)CC(=O)C2=C(C1)N(CC1CCCO1)C(=O)C2(NC(=O)c1cccnc1)C(F)(F)F (stereo not given) | -11.3 | 0.0485 | 12.8 | 19.5 | 1.8 | / | / | /
OCCNc1ncnc2c1c(-c1ccccc1)c(-c1ccccc1)n2Cc1ccco1 | / | 5.8* | 13.8 | 4.5 | -9.8 | 8384* | 1284 | i
SMILES | HEK293 NFkB inh | D1 mod | SF1 activator | RORA act | JNK3 inh | D1 PAM confirm | D1 no dopamine | Isoprot counter
Cn1c(=O)[nH]c(=O)c2c1nc(N1CCCCC1)n2CCCSc1nc2ccccc2s1 | 1.8 | 5.67* | -5.0 | -18.5 | -0.1 | 16664* | 1660 | +
Nc1nc(SCC(=O)C23CC4CC(CC(C4)C2)C3)n[nH]1 | -8.3 | 5.33* | 11.1 | 4.5 | 2.3 | 8548* | / | i
CN1CCn2c1nc(N1CCOCC1)nc2=O | -0.2 | / | 8.0 | 25.9 | 7.4 | / | / | /
COc1cccc(-n2c(SCc3c(C)noc3C)nnc2-c2cccc(S(=O)(=O)N(C)C)c2)c1 | 4.1 | 9.09* | 0.5 | 12.3 | 2.0 | 12244* | 1492 | +
O=C(O)CCn1c(C2CCCCC2)nc2ccccc21 | 21.3 | 0.356 | -8.5 | 6.9 | -9.8 | / | / | /
CCOc1ncccc1C(=O)Oc1ccc2c(c1)OCO2 | 2.3 | 3.17* | 5.3 | -11.3 | 4.3 | 8328* | 2048 | +
Cc1ccc(-n2ncc3c(=O)n(CC(=O)N4CCCc5ccccc54)cnc32)cc1C | -5.3 | 0.0159 | -5.3 | 12.2 | -0.3 | / | / | /
NC(=O)C1(N2CCCCC2)CCN(c2ccc3nnc(-c4ccccc4)n3n2)CC1 | 7.3 | 10.5* | -7.0 | -8.8 | -3.2 | 18940* | / | +
CCCN(CCC)C(=O)Cn1c(=O)n(CCCCC(=O)NC2CCCC2)c(=O)c2ccccc21 | 16.6 | -0.226 | -15.3 | -20.0 | -6.5 | / | / | /
CC1(C(=O)N(CC(=O)NC2CCCC2)Cc2ccco2)CC(=O)N=C2C=CC=CN21 (stereo not given) | -2.1 | / | -0.6 | -3.2 | 0.5 | / | / | /
O=C(NC1=NCCS1)c1csc2ccccc12 | -35.4 | -0.917 | 42.5 | 29.4 | -3.5 | / | / | /
Cc1cc2n(n1)C(c1sccc1C)Nc1c(C)cccc1-2 (stereo not given) | -1.5 | 0.493 | -15.6 | -24.7 | -0.3 | / | / | /
CCCCn1c(=NC(=O)c2ccco2)c(C(=O)OCC)cc2c(=O)n3ccccc3nc21 | 16.6 | 5.57* | -4.8 | 0.4 | / | 9240* | 1496 | i
CCOC(=O)Nc1ccc2c(c1)Sc1ccccc1N2C(=O)CCN1CCOCC1 | 2.5 | 4.83* | -2.3 | -1.4 | -1.1 | 8528* | / | +
O=C(CSc1ccc2nnc(-c3ccncc3)n2n1)Nc1ccccc1F | 6.6 | 0.119 | 7.2 | -36.4 | 1.4 | / | / | /
CC1(C)OC(=O)C(=CNc2ccccc2F)C(=O)O1 | -0.2 | 5.72* | 12.5 | -17.8 | 5.2 | 9180* | 1436 | +
COc1cccc(N2CCN(Cc3nc(N)nc(N4CCCc5ccccc54)n3)CC2)c1 | 6.5 | 4.95* | 9.1 | -3.6 | 2.4 | 11368* | 1496 | +
O=C(Cc1ccccc1)Nc1nonc1NC(=O)c1ccccc1 | 13.8 | 4.08* | 7.5 | 5.4 | -2.7 | 8752* | 1296 | +
CCOC(=O)c1[nH]c2ccccc2c1NC(C)=O | 13.5 | 0.389 | 8.7 | -16.3 | -2.1 | / | / | /
CCOC(=O)N1CCC(NC(=O)Cn2nc(Cc3ccncc3)c3ccccc3c2=O)CC1 | 2.8 | 4.27* | -12.5 | -1.0 | 6.8 | 6112 | 1664 | i

Screening data from PubChem.
